Data set [1] can be described thus: Helicity and helical rigidity by circular dichroism. The format is physicochemical. As to conditions: ratio between molar ellipticity in 15% TFE and in 100% TFE. (In general: CD spectra are sensitive to the conformation of chiral molecules.)
The test system of data set [2] is human red blood cells. The data set can be described thus: Hemolysis assay. The class given is cell-based. As to conditions: hRBC, at 64 μg mL^−1 peptide; mean ± SD. The gist of the method: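 Human red blood cells exposed to two-fold serial dilutions of test peptide, with 4096 µg mL⁻¹ as the assay's upper concentration limit. HC10 is interpolated continuously from the dilution series. Values are means of three independent experiments, each with at least two technical duplicates, with standard deviation.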

Results on one substance are retold here after article PMC11867109 (Chemical Science, 2025).

No end group written: not given here.

On to GLFDIIKKIAESF-NH2 [Aurein 1.2], for which, in data set [1], the “Helical rigidity % ± SD” value was found to be 102 ± 2%. In data set [2], this substance gave a hemolysis of 37.2 ± 1.8%.
